Like-named read-outs stand apart in the source and are kept apart here.
Tests used:
[1] = tested on: intracellular amastigotes of T. cruzi (Y strain); assay: Effect against intracellular parasites in infected cardiac cell cultures; assay type: cell-based, Trypanosoma cruzi; conditions: for SI (LC50/EC50), intracellular amastigotes: LC50 on cardiac cells at 48 h, 48 h/37°C
Method in brief: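 T. cruzi Y strain infects primary embryonic Swiss mouse cardiac cells (parasite:host 10:1, 24 h), which are then washed. Cells are exposed to test compound (0.043–3.5 µM) for 48 h at 37°C in 5% CO2, then Bouin-fixed and Giemsa-stained. Infective index is % infected cells × mean parasites per infected cell; EC50 is 50% index reduction versus untreated. SI = 48 h MTT LC50 (uninfected cells)/EC50.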

[2] = tested on: bloodstream trypomastigotes (BTs) of T. cruzi (Y strain); assay: Trypanocidal assay against bloodstream trypomastigotes; assay type: cell-based, Trypanosoma cruzi; conditions: for SI (LC50/EC50), BTs: LC50 on cardiac cells at 24 h, BTs 24 h/37°C; for EC50: read-out: EC50 (µM), BTs
Method in brief: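 Bloodstream trypomastigotes come from Swiss mice at peak parasitemia. They are incubated at 5×10^6/mL in RPMI 1640 plus 10% fetal bovine serum with serial dilutions of test compound (0.001–10.6 µM) for 24 h at 37°C. Motile live parasites are counted by light microscopy in a Neubauer chamber; EC50 is a 50% drop versus untreated. SI = 24 h MTT LC50 on uninfected mouse cardiac cells/EC50.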

[3] = tested on: intracellular amastigotes of T. cruzi (Y strain); conditions: read-out: EC50, infection of T. cruzi-infected CCs; after 48 h of treatment; cited from earlier work
[4] = fast plasmatic clearance profile; cited from earlier work

## 2,5-Bis[2-(2,2,2-trifluoroethoxy)-4-(2-pyridylimino)aminophenyl]furan [DB1959]
[1]
  SI (LC50/EC50), intracellular amastigotes: 1.6
[2]
  SI (LC50/EC50), BTs: 45
[2]; 24 h/37°C, Y strain
  EC50: 0.078 ± 0.01 µM

## 2,5-Bis[2-isobutoxy-4-(2-pyridylimino) aminophenyl]furan hydrochloride [DB1890B]
[1]
  SI (LC50/EC50), intracellular amastigotes: 9.7
[3]
  EC50: 900 nM
[2]
  SI (LC50/EC50), BTs: 760
[2]; 24 h/37°C, Y strain
  EC50: 0.014 ± 0.007 µM

## 2,5-Bis[2-isopropoxy-4-(2-pyridylimino) aminophenyl]thiophene [DB1957]
[1]
  SI (LC50/EC50), intracellular amastigotes: 6
[2]
  SI (LC50/EC50), BTs: 17
[2]; 24 h/37°C, Y strain
  EC50: 0.068 ± 0.0014 µM

## O=C(Cn1ccnc1[N+](=O)[O-])NCc1ccccc1 [Bz, benznidazole, reference compound]
[1]
  SI (LC50/EC50), intracellular amastigotes: >360
[1]; Trypanosoma cruzi, 48 h, read-out: EC50 (µM), intracellular amastigotes
  EC50: 3.7 ± 1.72 µM
[2]
  SI (LC50/EC50), BTs: >77
[2]; Trypanosoma cruzi, 24 h
  EC50: 12.9 ± 1.93 µM

## CC(C)Oc1cc(NC(=N)c2ccccn2)ccc1-c1ccc(-c2ccc(NC(=N)c3ccccn3)cc2OC(C)C)s1 [DB1867, reference compound]
[3]
  EC50: 58 nM

## CC1CS(=O)(=O)CCN1/N=C/c1ccc([N+](=O)[O-])o1 (stereo not shown) [nifurtimox]
[4]
  Half-life: 3 h

Source: publication PMC5388221 (Drug Design, Development and Therapy, 2017)
